Our source for the Activity, IC50 and Ratio values is ChEMBL document CHEMBL3098030, “Explorations of substituted urea functionality for the discovery of new activators of the heme-regulated inhibitor kinase” (J Med Chem, 2013).

The structures appear in SMILES notation. Active and inactive are the calls of the source. No cut-off for these calls is given here.

Assay [1] has as its target Eukaryotic translation initiation factor 2-alpha kinase 1 (Homo sapiens) (UniProt Q9BQI3). Nature of the assay: Activation of HRI in human CRL2813 cells assessed as increase in CHOP mRNA expression at 7.5 to 15 uM after 6 hrs by RT-PCR analysis. Format: cell-based. In outline: (§1)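 CRL-2813 cells incubated with 7.5 or 15 μM compound for 6 h; CHOP and cyclin D1 mRNA measured by real-time PCR. Each run in triplicate, mean of three independent experiments ±S.E.M.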

Assay [2] shares this target. Nature of the assay: Activation of HRI in human CRL2813 cells assessed as eIF2alpha phosphorylation after 6 hrs by Western blotting analysis. Format: cell-based. In outline:
(§2)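 CRL-2813 melanoma cells grown in serum-containing medium without antibiotics to 70% confluence, treated 6 h (10 μM for CHOP/cyclin D1), lysed in M-PER on ice 30 min, protein by BCA. Equal protein on SDS-PAGE, probed with anti-pS51-eIF2α rabbit mAb, anti-total eIF2α mouse mAb, anti-CHOP, anti-cyclin D1, anti-actin. Three independent experiments.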

Assay [3] is described as follows: Cytotoxicity against human CRL2813 cells after 5 days by SRB assay. The class given is functional, cell-based. The settings on record: CRL2813, 120 h. In outline:
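CRL-2813 melanoma or NIH/3T3 fibroblasts seeded in 96-well plates, exposed 5 days to 0.5–20 μM compound; fixed in cold 10% TCA, bound sulforhodamine B measured. % growth = 100×(T−T0)/(C−T0). IC50 derived; triplicate, three independent experiments.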
On the technique in general: The SRB assay estimates cell density from bound dye.

Assay [4] concerns the target Eukaryotic translation initiation factor 2-alpha kinase 1 (Homo sapiens) (UniProt Q9BQI3). The assay is described as follows: Activation of HRI in human CRL-2813-pBISA-DL(ATF-4) reporter cells assessed as reduction of ternary complex at 30 uM by dual-luciferase reporter gene assay relative to control. In outline: (§3)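 Stably transfected CRL-2813-pBISA-DL(ATF-4) reporter cells treated with compounds in dose-response; firefly and renilla luciferases read by dual glow luciferase kit. Activity = firefly/renilla (F/R) ratio normalized to DMSO-treated wells (set at 1). Triplicate points fitted to logistic sigmoidal model by nonlinear least squares; C3X = concentration giving F/R = 3, Emax = maximal F/R.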

Assay [5] shares this target. Nature of the assay: Activation of HRI in human CRL-2813-pBISA-DL(ATF-4) reporter cells assessed as concentration required to obtain F-luciferase expression/R-luciferase expression ratio 3. In outline: as §3
Assay [6] shares this target. The assay is described as follows: Activation of HRI in human CRL2813 cells assessed as reduction in cyclin D1 protein expression at 10 uM after 6 hrs by Western blotting analysis. The class given is cell-based. In outline: as §2
For orientation: In western blotting, separated proteins are transferred to a membrane and probed.

For assay [7] the target is unchanged. Nature of the assay: Activation of HRI in human CRL2813 cells assessed as reduction in cyclin D1 mRNA expression at 7.5 to 15 uM after 6 hrs by RT-PCR analysis. The class given is cell-based. In outline:
as §1

For assay [8] the target is unchanged. The assay is described as follows: Activation of HRI in human CRL2813 cells assessed as increase in CHOP protein expression at 10 uM after 6 hrs by Western blotting analysis. The class given is cell-based. In outline:
as §2

For assay [9] the target is unchanged. The assay is described as follows: Activation of HRI in human CRL-2813-pBISA-DL(ATF-4) reporter cells assessed as eIF2alpha phosphorylation after 8 to 32 hrs by dual-luciferase reporter gene assay. In outline:
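Reporter CRL-2813-pBISA-DL(ATF-4) cells incubated with compounds for 8, 16 or 32 h. Firefly/renilla luciferase ratio measured by dual luciferase assay and normalized to vehicle-treated cells.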
(Reporter assays use an easily measured gene product as a stand-in for the process of interest.)

Sequence of Eukaryotic translation initiation factor 2-alpha kinase 1 (Homo sapiens) (Q9BQI3 whole entry): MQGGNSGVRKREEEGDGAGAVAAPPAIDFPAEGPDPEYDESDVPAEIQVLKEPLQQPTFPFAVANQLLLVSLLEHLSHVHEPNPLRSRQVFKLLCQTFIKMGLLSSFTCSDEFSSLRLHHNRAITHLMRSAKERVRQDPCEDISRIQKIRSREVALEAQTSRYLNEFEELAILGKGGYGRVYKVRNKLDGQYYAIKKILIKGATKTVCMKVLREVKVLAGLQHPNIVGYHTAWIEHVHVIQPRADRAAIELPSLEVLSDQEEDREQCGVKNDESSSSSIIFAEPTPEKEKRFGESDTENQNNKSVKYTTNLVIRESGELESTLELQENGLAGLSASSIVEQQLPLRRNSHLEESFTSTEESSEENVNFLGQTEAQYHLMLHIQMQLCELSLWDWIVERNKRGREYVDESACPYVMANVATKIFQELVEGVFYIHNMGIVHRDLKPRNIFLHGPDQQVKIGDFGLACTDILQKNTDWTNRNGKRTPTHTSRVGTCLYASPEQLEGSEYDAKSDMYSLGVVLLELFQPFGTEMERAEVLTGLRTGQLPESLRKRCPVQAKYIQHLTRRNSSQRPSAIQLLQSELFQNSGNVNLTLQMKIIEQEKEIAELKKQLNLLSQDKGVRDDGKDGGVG

By IC50 is commonly meant the concentration needed to halve the response being measured. On to `O=C(Nc1cccc(F)c1)N[C@H]1CC[C@H](Oc2ccc(F)cc2)CC1`, for which the result in [1], in [2], in assay [6], in [7] and in [8] was Active. The compound also came in with an IC50 in assay [3] of 8.3 µM. The Ratio in assay [4] is 6.54. In addition, the Activity in [5] is 13.5 µM.

`O=C(Nc1ccc(C(=O)O)cc1)N[C@H]1CC[C@H](Oc2ccc(F)cc2)CC1` came in with an IC50 in assay [3] of 11.6 µM. Also, the Ratio in assay [4] came to 3.49. The Activity in assay [5] came to 21.2 µM.

Compound `Cc1cccc(NC(=O)N[C@H]2CC[C@H](Oc3ccc(F)cc3)CC2)c1` yielded an IC50 in assay [3] of 14.4 µM. For the same compound, in [4], the Ratio was found to be 4.73. Further, in assay [5], the Activity amounted to 24.1 µM.

In [3], `O=C(Nc1ccc(Cl)cc1)N[C@H]1CC[C@H](Oc2ccc(F)cc2)CC1` registered an IC50 greater than 20 µM. Moreover, the Ratio in [4] turned out to be 1.65.

Compound `CSc1cccc(NC(=O)N[C@H]2CC[C@H](Oc3ccc(F)cc3)CC2)c1` gave an IC50 in [3] of 11.1 µM. Besides, the Ratio in assay [4] came to 6.67. For the same compound, the Activity in [5] was found to be 12.2 µM.

In the case of `COc1ccccc1NC(=O)N[C@H]1CC[C@H](Oc2ccc(F)cc2)CC1`, the half-inhibitory concentration (IC50) in assay [3] is greater than 20 µM. For the same compound, in [4], the Ratio amounted to 1.51.

In assay [3], `O=C(Nc1cccc(I)c1)N[C@H]1CC[C@H](Oc2ccc(F)cc2)CC1` returned an IC50 of 5.2 µM. The Ratio in [4] came out at 7.63. Besides, in [5], the Activity came to 5.6 µM.

The compound `O=C(Nc1cccc(Br)c1)N[C@H]1CC[C@H](Oc2ccc(F)cc2)CC1` yielded an IC50 in [3] of 6.2 µM. Besides, the Ratio in [4] stood at 9.52. In assay [5], the Activity was found to be 5.7 µM.

In [3], `O=C(Nc1ccccc1I)N[C@H]1CC[C@H](Oc2ccc(F)cc2)CC1` had an IC50 greater than 20 µM. For the same compound, in assay [4], the Ratio is 3.25. Further, in assay [5], the Activity is 18.5 µM.

Regarding `O=C(Nc1cccc(C(F)(F)F)c1)NC1CCCCC1`, in [3], the IC50 was found to be 13.2 µM. Further, the Ratio in assay [4] turned out to be 1.87.

In assay [3], `O=C(Nc1ccccc1OC(F)(F)F)N[C@H]1CC[C@H](Oc2ccc(F)cc2)CC1` showed an IC50 greater than 20 µM. Besides, in [4], the Ratio was determined as 1.41.

In [3], `O=C(Nc1ccccc1C(=O)O)N[C@H]1CC[C@@H](Oc2ccc(F)cc2)CC1` showed a half-inhibitory concentration (IC50) greater than 20 µM. Also, in assay [4], the Ratio is 1.2.

The compound `O=C(Nc1cccc(C(F)(F)F)c1)N[C@H]1CC[C@H](Oc2ccc(Cl)cc2)CC1` showed an IC50 in [3] of 2 µM. The Ratio in assay [4] is 6.73. Also, in assay [5], the Activity came out at 1.6 µM.

With `O=C(Nc1cccc(C(=O)O)c1)N[C@H]1CC[C@H](Oc2ccc(F)cc2)CC1`, the IC50 in assay [3] was greater than 20 µM. The Ratio in [4] worked out at 0.88.

In assay [3], `O=C(Nc1cccc(C(F)(F)F)c1)N[C@H]1CCCC[C@@H]1Oc1ccc(C(F)(F)F)cc1` (relative stereo) came in with an IC50 of 3.1 µM. Further, the Ratio in assay [4] came to 5.89. In assay [5], the Activity is 1.7 µM. Besides, the result in assay [9] was Active.

Regarding `COc1cccc(NC(=O)N[C@H]2CC[C@H](Oc3ccc(F)cc3)CC2)c1`, the IC50 in [3] stood at 14 µM. Further, the Ratio in assay [4] is 3.81. Also, in assay [5], the Activity turned out to be 26 µM.

The compound `COC(=O)c1cccc(NC(=O)N[C@H]2CC[C@H](Oc3ccc(F)cc3)CC2)c1` yielded an IC50 in [3] of 9.2 µM. In addition, in assay [4], the Ratio was determined as 6.83. For the same compound, the Activity in [5] was 17.1 µM.

The compound `COC(=O)c1ccccc1NC(=O)N[C@H]1CC[C@@H](Oc2ccc(F)cc2)CC1` gave an IC50 in assay [3] of 14.5 µM. Further, in assay [4], the Ratio is 3.79. Besides, the Activity in assay [5] was found to be 26.2 µM.

Regarding `O=C(Nc1cccc(C(F)(F)F)c1)N[C@H]1CC[C@H](Oc2ccccc2C(F)(F)F)CC1`, half-maximal inhibition in assay [3] (IC50) was put at 1.4 µM. Besides, the Ratio in assay [4] amounted to 15.7. Also, in assay [5], the Activity came out at 1.2 µM.

In the case of `O=C(Nc1ccccc1Br)N[C@H]1CC[C@H](Oc2ccc(F)cc2)CC1`, half-maximal inhibition in assay [3] (IC50) was put at 7.7 µM. In addition, in assay [4], the Ratio came to 5.23. In addition, the Activity in assay [5] amounted to 16.4 µM.

For `CSc1ccc(NC(=O)N[C@H]2CC[C@H](Oc3ccc(F)cc3)CC2)cc1`, the IC50 in assay [3] is greater than 20 µM. Besides, the Ratio in assay [4] worked out at 1.07.

Compound `O=C(Nc1cccc(C(F)(F)F)c1)N[C@H]1CC[C@H](OCc2ccc(F)cc2)CC1` came in with an IC50 in [3] of 2.65 µM. In addition, in assay [4], the Ratio came to 9.58. In assay [5], the Activity came out at 4.4 µM. In assay [9], the result was Active.

Consider `O=C(Nc1ccccc1)N[C@H]1CC[C@H](Oc2ccc(F)cc2)CC1`, for which inhibition in [3] was half-maximal at 20 µM (IC50). In addition, in [4], the Ratio was 1.65.

As for `O=C(Nc1cccc(C(F)(F)F)c1)N[C@H]1CC[C@H](O)CC1`, the half-maximal inhibitory concentration (IC50) in assay [3] is greater than 20 µM. The Ratio in [4] came to 0.89.

`Cc1ccccc1NC(=O)N[C@H]1CC[C@H](Oc2ccc(F)cc2)CC1` returned an IC50 in assay [3] greater than 20 µM. In addition, in [4], the Ratio was found to be 0.98.

Consider `O=C(Nc1cccc([N+](=O)[O-])c1)N[C@H]1CC[C@H](Oc2ccc(F)cc2)CC1`, for which the IC50 in assay [3] is 6.7 µM. For the same compound, the Ratio in assay [4] is 7.47. In addition, the Activity in [5] is 11.4 µM.

Compound `O=C(Nc1ccc(F)cc1)N[C@H]1CC[C@H](Oc2ccc(F)cc2)CC1` showed an IC50 in assay [3] of 20 µM. For the same compound, the Ratio in assay [4] was found to be 0.98.

As to `COC(=O)c1ccc(NC(=O)N[C@H]2CC[C@H](Oc3ccc(F)cc3)CC2)cc1`, the IC50 in assay [3] stood at 11.6 µM. Further, in [4], the Ratio stood at 3.97. The Activity in assay [5] was 12.8 µM.

In assay [3], `O=C(Nc1ccccc1F)N[C@H]1CC[C@H](Oc2ccc(F)cc2)CC1` returned an IC50 of 17.5 µM. Also, the Ratio in assay [4] is 2.1.

Regarding `O=C(Nc1ccccc1C(F)(F)F)N[C@H]1CC[C@H](Oc2ccc(F)cc2)CC1`, the result in assay [1], in [2], in assay [6], in assay [7] and in assay [8] was Active. Also, in assay [3], the IC50 is greater than 20 µM. Also, in [4], the Ratio is 1.56.

In turn, `O=C(Nc1ccccc1Cl)N[C@H]1CC[C@H](Oc2ccc(F)cc2)CC1` had an IC50 in assay [3] of 9.1 µM. Besides, the Ratio in assay [4] worked out at 5.37. In addition, in assay [5], the Activity was found to be 18.5 µM.

As for `O=C(Nc1ccccc1[N+](=O)[O-])N[C@H]1CC[C@H](Oc2ccc(F)cc2)CC1`, inhibition in [3] was half-maximal at 3.5 µM (IC50). Also, the Ratio in [4] is 2.23.

`O=C(Nc1ccc(I)cc1)N[C@H]1CC[C@H](Oc2ccc(F)cc2)CC1` came in with an IC50 in [3] of 10.2 µM. In addition, the Ratio in assay [4] stood at 3.77. Besides, the Activity in [5] stood at 6.3 µM.

In the case of `CSc1ccccc1NC(=O)N[C@H]1CC[C@H](Oc2ccc(F)cc2)CC1`, the IC50 in [3] is greater than 20 µM. The Ratio in assay [4] was determined as 0.92.

Take `O=C(Nc1cccc(Cl)c1)N[C@H]1CC[C@H](Oc2ccc(F)cc2)CC1`: 5.9 µM corresponded to half-maximal inhibition in assay [3] (IC50). In addition, the Ratio in [4] was 8.76. In addition, the Activity in [5] amounted to 6.4 µM.

`O=C(Nc1cccc(C(F)(F)F)c1)N[C@H]1CCC[C@H](Oc2ccc(C(F)(F)F)cc2)C1` (relative stereo) yielded an IC50 in assay [3] of 3.8 µM. Further, in [4], the Ratio was determined as 4.52. Further, in assay [5], the Activity worked out at 2.7 µM.

In [3], `Cc1ccc(NC(=O)N[C@H]2CC[C@H](Oc3ccc(F)cc3)CC2)cc1` returned an IC50 greater than 20 µM. Besides, in [4], the Ratio is 1.05.

With `COc1ccc(NC(=O)N[C@H]2CC[C@H](Oc3ccc(F)cc3)CC2)cc1`, the IC50 in [3] was greater than 20 µM. Also, the Ratio in assay [4] was found to be 0.83.

As for `O=C(Nc1ccc(Br)cc1)N[C@H]1CC[C@H](Oc2ccc(F)cc2)CC1`, in assay [3], the IC50 was greater than 20 µM. For the same compound, in [4], the Ratio amounted to 1.29.
